# Screening results from PubChem.
# This is one part of a sample in which hits are shown more often than they occur.
# Calb biofilm kill: mixtures killing C. albicans biofilm; C. albicans biofilm persisters + clotrimazole, fluorescence viability; primary screen in compound mixtures of four per well; inhibition, % at 7.6 µM; 120,000 tested, 0.02% active;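 active = inhibition above 30.3% in the primary screen of four-compound pools, then above 30% when the compound was retested; inconclusive = passed the primary limit but could not be retested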;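 note: compounds exposed to preformed 24 h biofilms for 48 h; 0% = untreated biofilm control and 100% = clotrimazole plus chlorhexidine kill blank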
#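 System: C. albicans CAF4-2 wild-type biofilms; Medium: RPMI/MOPS medium, pH 7.0; Reagent: Clotrimazole, 50 µg/mL; Times: biofilm formation 24 h, compound exposure 48 h, 37 °C; Detection: 2-h Alamar Blue fluorescence, 535/590 nm excitation/emission; Evaluation: percent inhibition of biofilm viability.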
# ROMK primary: modulators of human ROMK potassium channel; P48048; Tet-inducible ROMK, thallium flux fluorescence; actives lie on both sides; B-score at 10 µM; 130,000 tested, 2% active; AID 1918;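 active = signal ratio slope over the read window, or its plate-corrected B-score, at least 3 SD from the plate mean, either direction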;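 note: B-score of the F/F0 ratio slope over 7 to 12 s after thallium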
# Target sequence (P48048 whole entry, looked up): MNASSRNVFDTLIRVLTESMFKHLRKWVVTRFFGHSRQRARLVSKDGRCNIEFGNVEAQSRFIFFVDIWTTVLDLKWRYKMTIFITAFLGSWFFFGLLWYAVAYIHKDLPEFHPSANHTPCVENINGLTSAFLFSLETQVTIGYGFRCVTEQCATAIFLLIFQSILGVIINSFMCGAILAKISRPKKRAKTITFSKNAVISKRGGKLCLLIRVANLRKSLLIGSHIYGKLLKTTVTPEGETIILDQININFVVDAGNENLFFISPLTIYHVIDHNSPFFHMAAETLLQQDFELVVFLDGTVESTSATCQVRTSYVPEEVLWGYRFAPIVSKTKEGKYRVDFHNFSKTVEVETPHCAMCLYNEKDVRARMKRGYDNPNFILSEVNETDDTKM
# Pf gamet viab: inhibitors of late stage P. falciparum gametocyte viability; 150,000 tested, 0.065% active; P. falciparum stage V gametocytes, ATP luminescence, 24 h; AID 743093; inhibition, % at 10.9 µM;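 active = inhibition above the mean plus 3 SD of compounds within the control limits, set per campaign, cut at about 38% in these data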;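 note: 0% = DMSO wells and 100% = medium only without gametocytes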
# ROMK retest: human ROMK channel modulation, retest confirmation; shares compounds with ROMK primary; ROMK thallium flux, fluorescence ratio; active compounds read low; normalized thallium flux (F/F0 slope) at 10 µM; 3,000 tested, 54% active; AID 1917;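 active = Flux at 10 µM at least 3 SD below or above vehicle control mean in one or both replicates; inconclusive = no clear call, values can overlap the other calls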
# Starred values were filed as active, the others as inactive; ? = inconclusive; · = no result shown.
SMILES,Calb biofilm kill,ROMK primary,Pf gamet viab,ROMK retest
O=C(Nc1ccc(Cl)cc1)Nc1cccc2nsnc12,18.1,·,·,·
COCCCNC(=O)Cn1cc(/C=C(\C#N)C(=O)NC2CCCC2)c2ccccc21,·,·,5.0,·
C/C(O)=C(/C=Nc1ccccc1)C(=O)Nc1ccccc1,9.1,0.594,·,·
CCCSc1nnc(NC(=O)Nc2ccc(F)cc2)s1,·,-1.96,·,0.0616*
CCOC(=O)CSC1=N/C(=C\c2ccc(OC)c(OC)c2)C(=O)N1C,17.7,-0.11,-17.3,·
COC(=O)c1nn(-c2ccc(OC)cc2)c(=O)cc1O,15.2,0.339,3.7,·
C#Cc1ccc([C@H]2C=C(C(=O)N3CCOCC3)O[C@@H](OCC)[C@@H]2CCCO)cc1,16.6,·,-125.3,·
CC(C)[C@@H]1CC[C@@H](C)C[C@H]1OC(=O)C[n+]1cc(-c2ccc(Cl)cc2)n2c1CCCCC2,12.8,·,11.2,0.0352*
CC(C)C(c1nnnn1Cc1ccc(F)cc1)N1CCN(C2CCCC2)CC1 (stereo not drawn),20.2,-4.63*,16.4,0.0589*
CN(C)CCCN(C(=O)c1cccc(N2C(=O)CCC2=O)c1)c1nc2cc3c(cc2s1)OCO3,16.6,-0.281,7.2,·
CC(Oc1ccc(Cl)cc1Cl)c1nc(-c2ccc(NC(=O)c3ccco3)cc2)no1 (stereo not drawn),·,·,32.5,·
Cc1ccc(NCC(=O)N/N=C/c2cccc(Oc3ccccc3)c2)cc1,9.7,0.251,·,·
O=C1c2cccc3c([N+](=O)[O-])ccc(c23)C(=O)N1c1ccc(Cl)cn1,·,-3.72*,0.4,0.0476*
O=C(O)c1ccc(Cn2cnc3scc(-c4ccccc4)c3c2=O)cc1,13.2,-6.05*,·,0.0551*
O=C(COC(=O)c1ccc2c(c1)OCCO2)Nc1cccc(S(=O)(=O)N2CCOCC2)c1,5.5,-1.12,0.2,·
CCN(CC)S(=O)(=O)c1ccc(NN=c2c(=O)c3ccccc3c2=O)cc1,20.8,·,-3.6,·
OC(COC(c1ccc(Cl)cc1)c1ccc(Cl)cc1)CN1CCCC1 (stereo not drawn),·,-3.93*,·,0.0569*
O=C(CSc1ncn[nH]1)NC12CC3CC(CC(C3)C1)C2,·,2.96*,·,0.0745
COc1ccc(C(=O)Nc2ccnc(-c3cccnc3)n2)cc1,9.6,4.37*,6.2,0.104*
Cc1cc(C)cc(N(C(=O)c2csnn2)C(C(=O)NC(C)(C)C)c2cccnc2)c1 (stereo not drawn),9.0,0.76,-8.8,·
O=C(O)C1C2CCC(O2)C1C(=O)Nc1ccc(OC(F)F)cc1 (stereo not drawn),·,·,-26.1,·
Cc1ccc(-c2nc(CSCC(=O)NCCCN3CCOCC3)c(C)o2)cc1,·,0.722,-17.9,·
CCOC(=O)C1=C(C)NC(C)=C(C(=O)OCC)C1c1sccc1C,·,-5.27*,·,0.0484*
CCOc1ccc(-n2c(SCC(=O)Nc3cc(C)on3)nnc2-c2c[nH]c3ccccc23)cc1,·,4.3*,·,0.0733
O=C(CSc1ccccn1)N1CCc2ccccc21,13.5,-0.785,17.5,·
SMILES,Calb biofilm kill,ROMK primary,Pf gamet viab,ROMK retest
COc1cccc2sc(Nc3nc(-c4ccccn4)cs3)nc12,·,0.473,·,·
O=C(CN1CCC(c2nc3ccccc3s2)CC1)N1CCCCC1,2.7,-1.49,19.4,·
CCOc1ccccc1NC(=O)CN1C(=O)C(C)SC(C)C1=O (stereo not drawn),5.4,-0.0648,16.1,·
CCOC(=O)N1CCN(C(=S)NC(=O)c2cncc(Br)c2)CC1,19.6,1.23,18.4,·
Cc1cc(Nc2cccc(F)c2)nc(NCc2ccccc2)n1,7.2,·,12.6,·
COc1cc(CNCc2ccncc2)cc(OC)c1OC,·,·,-1.5,·
COC(=O)CSCC(=O)Nc1nnc(-c2ccccc2C)s1,23.8,-0.958,2.0,·
CCN1C(=O)[C@H]2[C@@H](c3ccc(-c4cccc(Cl)c4)cc3)N[C@@](C)(C(=O)OC)[C@H]2C1=O,·,·,4.9,·
CC(C)CN(C(=O)c1nn(C)c(=O)c2ccccc12)c1nc2ccccc2s1,·,1.9,·,·
Cc1ccc(NC(=O)c2cc(S(=O)(=O)N3CCOCC3)c(Br)s2)cc1,19.3,·,15.4,0.0806
COC(=O)c1[nH]c2ccc(F)cc2c1NS(=O)(=O)c1ccc(OC)cc1,11.9,2.25,-7.0,0.092
COc1cc2c(cc1OC)C(C)N(S(=O)(=O)c1cn(C)c(C)n1)CC2 (stereo not drawn),10.1,·,-8.8,·
O=C(NCc1cccc(OC(F)(F)F)c1)c1ccc2c(c1)S(=O)(=O)c1cc(Cl)ccc1C2=O,·,·,3.8,·
CC1=CC(C)(C)N(S(=O)(=O)c2ccc(F)cc2)c2ccccc21,·,1.64,·,·
CC(=O)NN1C(=O)/C(=C\c2ccc(O)cc2)SC1=S,23.7,-0.553,·,·
O=C(NCc1ccco1)c1cc(-c2ccc3c(c2)OCO3)on1,·,0.211,-11.2,·
CCOc1ccc(C2CC(=O)N(Nc3ccc([N+](=O)[O-])cc3[N+](=O)[O-])C2=O)cc1 (stereo not drawn),1.2,·,-24.7,·
CC1CCc2c(sc3ncnc(N4CCN(S(=O)(=O)c5cccc6nonc56)CC4)c23)C1 (stereo not drawn),·,-0.535,·,·
COc1cc(C(=O)Nc2nnc(C)s2)c([N+](=O)[O-])cc1OC,11.9,·,4.5,·
CC(=O)CSc1nnc(Cc2ccc3c(c2)OCO3)o1,8.6,·,·,·
COc1ccc(-n2c(O)c(/C=N/NS(=O)(=O)c3ccc(C)c([N+](=O)[O-])c3)c3ccccc3c2=O)cc1OC,19.9,-3.28*,·,?
CCOc1ncccc1C(=O)N1CCN(c2cccc(C)c2C)CC1,9.4,7.26*,0.6,0.0822
CCOC(=O)c1cnc2c(cnn2C)c1NCCCn1ccnc1,1.2,-2.94*,-59.9,0.0731
O=C(N/N=C/c1cn(-c2ccccc2)nc1-c1cc2ccccc2o1)c1ccncc1,18.7,0.0514,5.9,·
O=C(C[C@@H]1C/C=C\CCCC(=O)OC[C@@H]2CCCN2C1=O)N[C@H](CO)Cc1ccccc1,·,·,-10.4,·
SMILES,Calb biofilm kill,ROMK primary,Pf gamet viab,ROMK retest
Oc1c(C=C2N=c3ccccc3=N2)sc(=S)n1C1CCCCC1,6.4,·,-5.2,?
CCN(CC)S(=O)(=O)c1ccc(-c2csc(C)n2)s1,16.0,·,-2.0,·
CCN(CC)C(=O)c1sc(NC(=O)C(C)C)c(C#N)c1C,19.3,-0.471,-3.7,·
CN(C)S(=O)(=O)c1cccc(-c2nn(-c3ccccc3)cc2/C=C(\C#N)c2nc3ccccc3[nH]2)c1,-7.1,0.937,·,·
Cc1ccc(NS(=O)(=O)c2ccc(-c3csc(C)n3)s2)c(C)c1,16.0,-11.2*,6.0,0.0743
COCCNC(=O)c1cc(-c2ccc3c(c2)OCO3)on1,·,·,-8.8,0.0811
CCOc1cccc(C(=O)Nc2ccc3oc(-c4cccnc4)nc3c2)c1,20.8,·,-6.7,·
O=C(NC1CCCCCC1)c1cc(S(=O)(=O)N2CCOCC2)ccc1N1CCCCC1,·,·,-0.9,·
CCCCOC(=O)c1ccc(S(N)(=O)=O)o1,11.3,0.216,-10.3,·
CCn1cc(CNC(=O)c2cc(-c3cc(OC)ccc3OC)nc3ccccc23)c(C)n1,14.1,-0.178,9.8,·
CSc1nc(N)n2nc(-c3ccc(Cl)cc3)cc2n1,14.2,-0.387,10.3,·
N#C/C(=C\c1cn(-c2ccccc2)nc1-c1cc2ccccc2o1)c1nc2ccccc2[nH]1,9.2,-3.51*,-11.3,0.0484*
